Laboratory results taken from ChEMBL document CHEMBL1142284, “Identification of N-(quinolin-8-yl)benzenesulfonamides as agents capable of down-regulating NFkappaB activity within two separate high-throughput screens of NFkappaB activation” (Bioorg Med Chem Lett, 2008).
pIC50: −log10 of the molar value. Calls of active or inactive are those of the source. The rule behind the calls is not given here. Peptide text beside a SMILES is read from it. * marks the point of attachment. Cbz = O=C(OCc1ccccc1)*

Assays:
OCI-Ly3 = test: (§1) Cytotoxicity against NF-kappaB overexpressing human OCI-Ly3 cells after 4 hrs; assay type: functional, cell-based
[1] = target: T1, NF-kappa-B inhibitor alpha (Homo sapiens) (UniProt P25963); test: Induction of human IkappaBalpha stabilization in OCI-Ly3 cells by green light emiting IkappaBalpha-fused luciferase reporter gene assay relative to control; assay type: cell-based
T1 sequence (whole entry): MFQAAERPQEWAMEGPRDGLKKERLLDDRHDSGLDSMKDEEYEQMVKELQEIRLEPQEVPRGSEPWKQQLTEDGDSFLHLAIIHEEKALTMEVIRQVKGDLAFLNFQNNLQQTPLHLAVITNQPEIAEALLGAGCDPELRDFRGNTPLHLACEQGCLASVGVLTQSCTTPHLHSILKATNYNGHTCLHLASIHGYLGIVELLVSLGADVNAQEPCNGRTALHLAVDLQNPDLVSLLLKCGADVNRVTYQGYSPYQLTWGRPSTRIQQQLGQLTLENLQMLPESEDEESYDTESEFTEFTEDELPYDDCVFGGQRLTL
How it was run: (§2)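 The IκBα-CBG68 fusion (green luminescence) and the CBR control reporter (red) were induced with doxycycline. The read-out was green luminescence, and EC50 is given with % efficacy relative to the MG-132 positive control. Each experiment was a concentration titration run in duplicate with concentration-response curve fitting, and values are averages of two to three experiments.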

[2] = (§3) Inhibition of TNFalpha stimulated human NF-kappaB-mediated beta lactamase gene expression in HUVEC; assay type: cell-based
[3] = target: Transcription factor p65 (Homo sapiens) (UniProt Q04206); test: Inhibition of TNF-alpha-stimulated human NF-kappaB p65 RelA subunit nuclear translocation in HUVEC relative to control; assay type: cell-based
How it was run: (§4)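 HUVEC (fewer than 8 passages) were seeded at 3,000 cells/well. Compounds were added in 8-point series, either from 10 µM final in media with 0.33% DMSO diluted 1:3, or from 8 µM diluted 1:2. After 3.5 h with compound, cells were stimulated with […] for 30 min. Cells were then fixed, permeabilized, stained with Hoechst and with anti-p65 plus an Alexa 647 secondary, and imaged automatically. IC50 is from curve fitting of one experiment run in triplicate, with BAY 11-7082 as the positive control.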

[4] = as §1; assay type: functional, cell-based; conditions: OCI-Ly3, 4 h
HUVEC [5] = test: Inhibition of human E3 ubiquitin ligase-mediated IkappaBalpha ubiquitination in HUVEC; assay type: cell-based
[6] = target: Transcription factor p65 (Homo sapiens) (UniProt Q04206); test: Inhibition of TNF-alpha-stimulated human NF-kappaB p65 RelA subunit nuclear translocation in HUVEC; how it was run: as §4
[7] = target: T1, NF-kappa-B inhibitor alpha (Homo sapiens); test: Induction of human IkappaBalpha stabilization in OCI-Ly3 cells by green light emiting IkappaBalpha-fused luciferase reporter gene assay; assay type: cell-based; how it was run: as §2
[8] = target: T1, NF-kappa-B inhibitor alpha (Homo sapiens); test: Induction of human IkappaBalpha stabilization in OCI-Ly3 cells assessed as ratio of green light emiting IkappaBalpha-fused luciferase expression to red light emiting native luciferase expression; assay type: cell-based
How it was run: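 Dual-luciferase IκBα stabilization assay: doxycycline induces both an IκBα-CBG68 fusion (green luminescence) and a CBR control (red luminescence), and the red signal normalizes for nonspecific effects. EC50 comes from the green/red luminescence ratio. Each experiment was a concentration titration run in duplicate with concentration-response curve fitting, and values are averages of two to three experiments.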

HUVEC [9] = test: as §3; assay type: cell-based

Sequence of Transcription factor p65 (Homo sapiens) (Q04206 whole entry, the tested form may be a part): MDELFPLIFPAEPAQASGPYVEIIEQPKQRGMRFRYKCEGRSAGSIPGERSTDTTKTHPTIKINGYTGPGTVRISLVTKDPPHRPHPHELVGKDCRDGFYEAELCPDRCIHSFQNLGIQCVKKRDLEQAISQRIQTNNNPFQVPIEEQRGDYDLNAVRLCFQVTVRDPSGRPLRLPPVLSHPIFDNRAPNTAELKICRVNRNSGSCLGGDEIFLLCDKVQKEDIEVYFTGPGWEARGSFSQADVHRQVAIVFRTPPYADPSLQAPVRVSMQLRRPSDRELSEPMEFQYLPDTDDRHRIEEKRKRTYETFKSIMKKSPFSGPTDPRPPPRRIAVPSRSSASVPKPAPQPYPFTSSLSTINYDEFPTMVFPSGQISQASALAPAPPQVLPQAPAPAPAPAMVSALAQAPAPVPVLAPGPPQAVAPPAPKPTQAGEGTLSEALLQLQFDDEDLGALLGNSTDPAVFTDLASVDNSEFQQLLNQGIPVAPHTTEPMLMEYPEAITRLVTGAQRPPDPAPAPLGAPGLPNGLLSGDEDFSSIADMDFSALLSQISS

Compound | Efficacy [1] | pIC50 [2] | Efficacy [3] | Activity (HUVEC [5]) | Activity [6] | Activity [7] | Activity [8] | Activity (HUVEC [9]) | Activity (OCI-Ly3) | pIC50 [4]
Cc1ccc2cccc(NS(=O)(=O)c3ccc(C(F)(F)F)cc3[N+](=O)[O-])c2n1 | 50% | 4.89 | > 90% | – | – | – | – | – | – | < 4.24
Cc1ccc2ccc3c(c2n1)NS(=O)(=O)c1ccc(O)cc1-3 | 120% | 5.17 | > 90% | – | – | – | – | – | – | < 4.24
[O-][S+](c1ccccc1)c1ccc2nnnn2n1 (configuration not stated) | – | – | – | Active | – | – | – | – | – | –
O=S1(=O)Nc2c(ccc3cccnc23)-c2cc(Cl)ccc21 | 66% | 5.72 | > 90% | – | – | – | – | – | inactive | –
CC(C)C[C@@H](C=O)NC(=O)[C@H](CC(C)C)NC(=O)[C@H](CC(C)C)NC(=O)OCc1ccccc1 [MG-132] (Cbz-Leu-Leu-Leu-aldehyde) | 100% | 6.22 | – | – | – | – | – | – | – | < 5.00
COc1ccc(S(=O)(=O)Nc2cccc3ccc(C)nc23)c([N+](=O)[O-])c1 | – | – | 78% | – | – | – | – | – | – | –
Cc1ccc2cccc(NS(=O)(=O)c3cccc([N+](=O)[O-])c3)c2n1 | 110% | 6.00 | > 90% | – | – | – | – | – | – | < 4.24
Cc1ccc2ccc3c(c2n1)NS(=O)(=O)c1ccc(C(F)(F)F)cc1-3 | 700% | 5.44 | > 90% | – | – | – | – | – | inactive | –
COc1cc(NS(=O)(=O)c2ccc(C)cc2[N+](=O)[O-])c2ncccc2c1 | 60% | 5.40 | > 90% | – | – | – | – | – | – | < 4.24
O=S1(=O)Nc2c(ccc3cccnc23)-c2cc(O)ccc21 | – | – | – | – | inactive | – | – | – | – | –
COc1cc2ccc(C)nc2c2c1-c1cc(C)ccc1S(=O)(=O)N2 | 300% | 5.96 | > 90% | – | – | – | – | – | – | < 4.24
O=S1(=O)Nc2c(ccc3cccnc23)-c2ccccc21 | 120% | 5.47 | > 90% | inactive | – | – | – | – | inactive | –
COc1cc(NS(=O)(=O)c2ccc(C)cc2N)c2nc(C)ccc2c1 | 23% | < 4.24 | – | – | inactive | – | – | – | inactive | –
COc1cc(NS(=O)(=O)c2ccc(C)cc2)c2nc(C)ccc2c1 | 150% | < 4.24 | > 90% | – | – | – | – | – | – | < 4.24
COc1cccc2nc(-c3cccs3)nc(NN3C(=O)C=C(C)C3=O)c12 [AS-602868] | – | 5.70 | – | – | inactive | inactive | inactive | – | inactive | –
O=S1(=O)Nc2c(ccc3cccnc23)-c2cc(C(F)(F)F)ccc21 | 32% | 5.92 | > 90% | – | – | – | – | – | inactive | –
COc1ccc2c(c1)-c1ccc3cccnc3c1NS2(=O)=O | 20% | 5.89 | > 90% | – | – | – | – | – | inactive | –
COc1cnc2c3c(ccc2c1)-c1ccccc1S(=O)(=O)N3 | – | – | > 90% | – | – | – | – | – | – | –
O=S1(=O)Nc2c(ccc3cccnc23)-c2cc(F)ccc21 | 122% | 5.74 | > 90% | – | – | – | – | – | inactive | –
Cc1ccc(S(=O)(=O)/C=C/C#N)cc1 | – | – | > 90% | – | – | – | – | – | – | –
COc1cc2cccnc2c2c1-c1cc(C)ccc1S(=O)(=O)N2 | 34% | 5.70 | > 90% | – | – | – | – | – | inactive | –
Cc1ccc2cccc(NS(=O)(=O)c3cc([N+](=O)[O-])ccc3C)c2n1 | – | < 4.24 | – | – | inactive | – | – | – | inactive | –
COc1cc(NS(=O)(=O)c2ccc(C)cc2[N+](=O)[O-])c2nc(C)ccc2c1 | – | – | – | – | inactive | – | – | inactive | – | < 4.24
Cc1ccc2c(c1)-c1ccc3cccnc3c1NS2(=O)=O | 60% | 6.10 | > 90% | – | – | – | – | – | – | < 4.24
COc1ccc2c(c1)-c1ccc3ccc(C)nc3c1NS2(=O)=O | 200% | 5.49 | > 90% | – | – | – | – | – | – | < 4.24
Cc1cnc2c3c(ccc2c1)-c1ccccc1S(=O)(=O)N3 | 32% | 5.09 | – | – | – | – | – | – | inactive | –

Further lines, with some results ahead:

Efficacy [1] | pIC50 [2] | Efficacy [3] | Activity (HUVEC [5]) | Activity [6] | Activity [7] | Activity [8] | Activity (HUVEC [9]) | Compound | Activity (OCI-Ly3) | pIC50 [4]
560% | 5.30 | > 90% | – | – | – | – | – | O=[N+]([O-])c1ccc(S(=O)(=O)Nc2cccc3cccnc23)cc1 | inactive | –
250% | 5.26 | > 90% | – | – | – | – | – | Cc1ccc2cccc(NS(=O)(=O)c3ccccc3N)c2n1 | inactive | –
275% | 5.22 | > 90% | – | – | – | – | – | Cc1ccc(S(=O)(=O)Nc2cccc3cccnc23)c([N+](=O)[O-])c1 | – | < 4.24
18% | 5.74 | > 90% | – | – | – | – | – | Cc1ccc([N+](=O)[O-])cc1S(=O)(=O)Nc1cccc2cccnc12 | – | < 4.24
200% | 5.89 | > 90% | – | – | – | – | – | O=[N+]([O-])c1cc(C(F)(F)F)ccc1S(=O)(=O)Nc1cccc2cccnc12 | – | < 4.24
190% | 6.00 | > 90% | – | – | – | – | – | O=S(=O)(Nc1cccc2cccnc12)c1ccc(Cl)s1 | – | < 4.24
620% | 5.00 | > 90% | – | – | – | – | – | O=[N+]([O-])c1ccccc1S(=O)(=O)Nc1cccc2cccnc12 | inactive | –
250% | 5.15 | > 90% | – | – | – | – | – | O=S(=O)(Nc1cccc2cccnc12)c1cccs1 | inactive | –
22% | 5.30 | 75% | – | – | – | – | – | Cc1ccc2cccc(NS(=O)(=O)c3ccc(Br)s3)c2n1 | – | < 4.24
60% | 5.89 | > 90% | – | – | – | – | – | Cc1ccc2cccc(NS(=O)(=O)c3ccc(Cl)s3)c2n1 | – | < 5.00
350% | 5.10 | > 90% | – | – | – | – | – | O=S(=O)(Nc1cccc2cccnc12)c1ccccc1 | inactive | –
170% | 5.47 | > 90% | – | – | – | – | – | O=S(=O)(Nc1cccc2cccnc12)c1ccc(Br)s1 | inactive | –
90% | 5.70 | > 90% | – | – | – | – | – | COc1cc(NS(=O)(=O)c2ccc(C)cc2N)c2ncccc2c1 | – | < 4.24
200% | 5.22 | > 90% | – | – | – | – | – | Cc1ccc2cccc(NS(=O)(=O)c3ccccc3[N+](=O)[O-])c2n1 | inactive | –
300% | 4.87 | > 90% | – | – | – | – | – | Nc1ccccc1S(=O)(=O)Nc1cccc2cccnc12 | – | < 4.24
